As usually defined, the inhibition is the drop in the measured response relative to a control, in per cent.

The values that follow come from PMC3204933 (Free radical biology & medicine, 2011).

Entries after “also recorded” stand apart in the source; their conditions may differ. Where no end group is shown, it is not given here.

Assay [1] relates to Nox4 (COS-Nox4 cells). Conditions: DPI 5 μM; untreated COS-Nox4 4818±19, COS-22 2577±6.5.
The test system of assay [2] is Nox4 (COS-Nox4 cells). The assay can be described thus: cells. Conditions: Homo sapiens, read-out: inhibition of Nox4-dependent activity.
Assay [3] relates to nitric oxide synthase (NOS). Conditions: ref [41], [47]; cited from earlier work.
For assay [4], the system named is xanthine oxidase. Conditions: ref [41], [47]; cited from earlier work.
The test system of assay [5] is NADH dehydrogenase (mitochondrial complex I). The following applies: ref [41], [47]; cited from earlier work.
Assay [6] addresses T1, Nox2 oxidase (COS-Nox2 cell lysate) (Homo sapiens, UniProt P14598).
T1 sequence (P14598 1-390): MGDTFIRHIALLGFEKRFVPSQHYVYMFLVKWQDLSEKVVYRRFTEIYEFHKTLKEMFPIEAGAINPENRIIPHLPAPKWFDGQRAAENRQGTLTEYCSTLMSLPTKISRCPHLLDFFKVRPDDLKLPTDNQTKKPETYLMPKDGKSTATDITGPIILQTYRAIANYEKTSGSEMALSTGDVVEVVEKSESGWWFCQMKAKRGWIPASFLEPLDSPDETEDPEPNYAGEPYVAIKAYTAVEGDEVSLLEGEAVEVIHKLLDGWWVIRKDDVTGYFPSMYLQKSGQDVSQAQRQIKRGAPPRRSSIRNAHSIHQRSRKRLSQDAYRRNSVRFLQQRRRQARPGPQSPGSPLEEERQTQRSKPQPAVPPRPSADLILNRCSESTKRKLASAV
The assay can be described thus: SOD-inhibitable cytochrome c assay, COS-Nox2 cell-free system. The following applies: for decrease of O2^•− production: L-NAME 100 μM, rotenone 50 μM, febuxostat 100 nM, n = 3. The format is biochemical.

Assay [7] has as its system Nox1/NOXO1/NOXA1 (HEK-Nox1 cell-free system). The assay can be described thus: Cytochrome c assay, HEK-Nox1 cell-free system. Conditions: 10 μM Nox2ds preincubated with NOXO1; LiDS 130 μM. The format is biochemical, human. The gist of the method:
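[…] cells were separately transfected with Nox1, NOXO1 or NOXA1. Lysates were spun at 160000 × g for 60 min at 4 °C to give Nox1 membranes and NOXO1 and NOXA1 cytosols. NOXO1 was preincubated with vehicle or 10 μM peptide for 10 min, then Nox1 membrane and NOXA1 added in turn. LiDS (130 μM) was followed by 180 μM NADPH. Output was the initial linear rate of SOD-inhibitable cytochrome c reduction, nmol/min/10^7 cell equivalents.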

For assay [8], the system named is Nox1 oxidase (COS-Nox1/NOXO1/NOXA1 cells). The assay can be described thus: L-012 chemiluminescence, intact COS-Nox1/NOXO1/NOXA1 cells. The format is cell-based, human. The following applies: n = 3; for L-012 chemiluminescence: untreated 52977±1921.
For another assay, the system named is COS-22 cells. The assay can be described thus: L-012 chemiluminescence, intact COS-22 cells. The format is cell-based. The following applies: n = 3, untreated 8734±158.
The test system of assay [9] is HEK-Nox1/NOXO1/NOXA1 cells. The assay can be described thus: L-012 chemiluminescence, intact HEK-Nox1/NOXO1/NOXA1 cells. Conditions: PMA 1 μM. The format is cell-based, human.
Another assay relates to HEK 298 cells. The assay can be described thus: L-012 chemiluminescence, non-transfected HEK 298 cells. Format: cell-based. Conditions: PMA 1 μM; n = 4; unstimulated 755±65.3.
Assay [10] deals with Nox4 DH domain (GST-fused). The assay can be described thus: Fluorescence polarization competition with FITC-Nox4 B-loop. The following applies: for competition with Nox4 B-loop for Nox4 DH domain: fluorescence polarization. The format is binding. On the technique in general: In fluorescence polarisation assays a small probe gives low polarisation when free and higher when bound to something large.

For the next assay, the system named is SH3 domains of p47^phox. The following applies: ref [41], [42]; cited from earlier work.
The test system of assay [11] is xanthine oxidase. The assay can be described thus: Xanthine/xanthine oxidase O2^•− generating system, EPR. Format: biochemical.
The target of assay [12] is T2, Nox4 dehydrogenase domain (amino acids 304 – 578) recombinant protein fused to GST (human, UniProt Q9NPH5 304-578).
T2 sequence (looked up): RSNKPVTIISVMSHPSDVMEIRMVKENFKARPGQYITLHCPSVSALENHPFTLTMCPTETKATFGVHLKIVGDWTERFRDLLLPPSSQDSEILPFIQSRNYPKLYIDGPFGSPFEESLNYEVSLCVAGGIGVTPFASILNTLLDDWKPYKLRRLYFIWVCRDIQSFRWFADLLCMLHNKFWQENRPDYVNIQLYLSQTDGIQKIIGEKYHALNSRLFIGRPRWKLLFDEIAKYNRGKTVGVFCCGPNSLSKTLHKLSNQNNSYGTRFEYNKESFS
The assay can be described thus: fluorescence polarisation.

Take `c1ccc2c(c1)[I+]c1ccccc1-2` [DPI, diphenyleneiodonium chloride]: in the assay with Nox4 (COS-Nox4 cells) [1], the “H2O2-generating activity, Amplex Red fluorescence” value was 2977±227 RFU. The inhibition at 5 µM in the assay on Nox4 (COS-Nox4 cells) [2] came to 82%. Moreover, the “inhibition” value in assay [3] is “inhibits a multitude of flavin-containing enzymes including nitric oxide synthase (NOS)”; in the assay on xanthine oxidase [4], “inhibits a multitude of flavin-containing enzymes including nitric oxide synthase (NOS), xanthine oxidase”; in assay [5] it was “inhibits a multitude of flavin-containing enzymes including nitric oxide synthase (NOS), xanthine oxidase, and NADH dehydrogenase (mitochondrial complex I)”.
For `COC(=O)[C@@H](N)CCCNC(N)=N[N+](=O)[O-]` [L-NAME, Nω-Nitro-L-arginine methyl ester], the “decrease of O2^•− production” value in assay [6] is “did not decrease O2^•− production significantly”.
Take `CCCCCCCCCCCCOS(=O)(=O)[O-].[Li+]` [LiDS, lithium dodecyl sulfate]: in assay [6] (LiDS 130 μM, NADPH 180 μM, vehicle 0.40±0.1, p < 0.05), the “O2^•− production” value was 1.33±0.1 nmol O2^•−/min/10^7 COS-Nox2 lysate-cell equivalents. Moreover, in assay [7], the “effect on O2^•− production in HEK-Nox1 cell-free system” value was “significantly increased O2^•− production”.
In the case of `CCCCCCCCCCCCCC(=O)O[C@@H]1[C@@H](C)[C@@]2(O)[C@@H](C=C(CO)C[C@]3(O)C(=O)C(C)=C[C@@H]23)[C@@H]2C(C)(C)[C@]12OC(C)=O` [PMA, phorbol myristate acetate], the L-012 chemiluminescence in assay [8] (PMA 1 μM) is on record as 56537±2741 RLUs; in the assay on COS-22 cells (PMA 1 μM), 5903±541 RLUs; in assay [9] (n = 4, unstimulated 8560±337, p < 0.05), 12946±199 RLUs; in the assay on HEK 298 cells, 912±40.5 RLUs. Moreover, the “effect on chemiluminescent signal / O2^•−” value in [8] (SOD 150 U/ml, PMA 1 μM) is “did not stimulate O2^•−”. Further, the “stimulation of O2^•−” value in assay [9] (n = 4, p < 0.05) is “significantly stimulated O2^•−”.
On to `Cc1nc(-c2ccc(OCC(C)C)c(C#N)c2)sc1C(=O)O` [febuxostat, Febuxostat], for which the “decrease of O2^•− production” value in assay [6] was “did not decrease O2^•− production significantly”.
Regarding `C=C(C)[C@H]1Cc2c(ccc3c2O[C@@H]2COc4cc(OC)c(OC)cc4[C@@H]2C3=O)O1` [rotenone], the “decrease of O2^•− production” value in assay [6] is reported as “did not decrease O2^•− production significantly”.
Take “Nox4 B-loop: unlabeled Nox4 B-loop peptide (amino acids 77 – 106) (RTLLAYLRGSQKVPSRRTRRLLDKSRTFHI)”: the “competition with Nox4 B-loop for Nox4 DH domain” value in assay [10] is reported as “effectively competed off the FITC-Nox4 B-loop in the low micromolar range; also recorded: quite effectively, in the low micromolar range”.
With PR-39, the “SH3 binding and association of p47^phox with Nox2” value in the assay with SH3 domains of p47^phox is “binds to the SH3 domains of p47^phox, was shown to prevent association of p47^phox with Nox2”.
Regarding “[NH3]-C-L-R-V-T-R-Q-S-R-[CONH2] [scrmb Nox2ds]”, in [6] (0.1–10 μM, 5 min preincubation, LiDS 130 μM, NADPH 180 μM, 7–16 experiments), the “inhibition of O2^•− production” value was “did not inhibit Nox2-oxidase”. Further, in assay [10] (at concentrations below 0.1 mM), the “competition with Nox4 B-loop” value is recorded as “not effective”. In assay [10], the “competition with Nox4 B-loop for Nox4 DH domain” value is “equal and poor competition with the Nox4 B-loop for binding to the Nox4 DH domain (millimolar concentrations)”. Also, the “CM^• radical intensity” value in the assay with xanthine oxidase [11] (10 μM peptide + X/XO, 10 min, XO/X control 100±2.4, mean ± SEM of 6 experiments) was found to be 92.4±1.8%. In the assay with xanthine oxidase [11] (10 μM, 10 min preincubation), the “effect on XO-generated O2^•−” value is on record as “did not alter XO-generated O2^•−”.
In the case of superoxide dismutase [SOD], the “effect on chemiluminescent signal / O2^•−” value in assay [8] (SOD 150 U/ml, PMA 1 μM) is “abolished the chemiluminescent signal”. The L-012 chemiluminescence in [8] (SOD 150 U/ml) was 177±9 RLUs; with COS-22 cells (SOD 150 U/ml), 108±16 RLUs. The radical intensity in the assay with xanthine oxidase [11] (XO + X in presence of 100 U/ml SOD, 6 experiments) stood at 15.7±0.3%.

B1: unlabeled Nox4 B-loop peptide (amino acids 77 – 106) (peptide, UniProt Q9NPH5-1 77-106, looked up)
peptide: RTLLAYLRGSQKVPSRRTRRLLDKSRTFHI
For the molecule B1, the LogEC50 in [12] came to 3 nM.

B2: Nox2ds (peptide)
peptide: CSTRVRRQL-NH2
Regarding B2, in assay [12], the LogEC50 turned out to be 5.5 nM.
